Data: ChEMBL document CHEMBL5316289, “Structure-Based Rational Design of Small α-Helical Peptides with Broad-Spectrum Activity against Multidrug-Resistant Pathogens” (J Med Chem, 2023)

Legend:
HEK293 [1] = experiment: Antiproliferative activity human HEK293 cells assessed as reduction in cell viability at 250 ug/ml incubated for 24 hrs by MTS assay; type: functional; conditions: dose 250 µg/ml
How it was run: (§1)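 Cells seeded at 10,000 per well 24 h before treatment. Media: MRC-5 and HEK293 in DMEM with 10% FBS; HepaRG in William's E with GlutaMAX; HEKa in Dermal Cell Basal medium plus keratinocyte growth kit. Peptide at 10–250 μg/mL in triplicate for 24 h, 37 °C, 5% CO2. MTS added for 2 h, then A490 read. Survival is blank-corrected OD as % of untreated control.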

HEK293 [2] = experiment: Antiproliferative activity human HEK293 cells assessed as reduction in cell viability at 50 ug/ml incubated for 24 hrs by MTS assay; type: functional; conditions: dose 50 µg/ml; how it was run: as §1
Cell membrane [3] = experiment: Induction of membrane disruption in bacterial inner membrane mimic DOPC/DOPG (7:3) large unilamellar vesicles assessed as induction of dye leakage at 5 ug/ml measured after 100 mins by calcein dye based analysis; type: subcellular; conditions: dose 5.0 µg/ml
How it was run: (§2)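 LUVs loaded with calcein: DOPC/DOPG 7:3 w/w (bacterial mimic) or DOPC/cholesterol 10:1 w/w (mammalian mimic). Mixed 1:1 by volume with peptide at 5, 10, 20, 30 or 50 μg/mL. Fluorescence (ex 490/em 520 nm) read every 10 min for 100 min. Leakage expressed relative to 10% Triton X-100 lysis (100%), after subtracting liposome background. Triplicate.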

Escherichia coli [4] = experiment: Bactericidal activity against […] Escherichia coli ATCC BAA 2452 assessed as inhibition of bacterial growth at MIC to 4 times of MIC by Time kill assay; type: functional, organism-based; conditions: time 4.0 hrs, TDE = time-dependent effect
How it was run: (§3)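 Aliquots taken every 30 min for 4 h and plated on agar for viable colony counts. Two independent experiments in triplicate.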

[5] = Antiproliferative activity human HEKa cells assessed as reduction in cell viability at 50 ug/ml incubated for 24 hrs by MTS assay; type: functional; conditions: dose 50 µg/ml; how it was run: as §1
Escherichia coli [6] = experiment: Antibacterial activity against Escherichia coli ATCC 25922 assessed as fold increase in MIC incubated for 24 hrs in presence of Mg2+ ions by CLSI based broth microdilution method; type: functional
How it was run: (§4)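 E. coli MICs by CLSI broth microdilution in cation-adjusted Mueller Hinton broth. […] Inoculum was 10^6 CFU/mL with 2-fold serial peptide dilutions, incubated 24 h at 37 °C. MIC is the lowest concentration inhibiting growth. Three independent assays, each in triplicate.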

Staphylococcus aureus [7] = experiment: Antibacterial activity against methicillin resistant Staphylococcus aureus ATCC BAA 1556 assessed as fold increase in MIC incubated for 24 hrs in presence of Na+ ions by CLSI based broth microdilution method; type: functional
How it was run: (§5)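 CLSI broth microdilution. Overnight cultures diluted in cation-adjusted Mueller Hinton broth to 10^6 CFU/mL, mixed 1:1 with 2-fold serial peptide dilutions, 24 h at 37 °C. […] MIC is the lowest concentration inhibiting growth. Three independent assays in triplicate.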

Escherichia coli [8] = experiment: Antibacterial activity against Escherichia coli ATCC 25922 assessed as fold increase in MIC incubated for 24 hrs in presence of Ca2+ ions by CLSI based broth microdilution method; type: functional; how it was run: as §4
MRC5 [9] = experiment: Antiproliferative activity human MRC5 cells assessed as reduction in cell viability at 50 ug/ml incubated for 24 hrs by MTS assay; type: functional; conditions: dose 50 µg/ml; how it was run: as §1
MRC5 [10] = experiment: Antiproliferative activity human MRC5 cells assessed as reduction in cell viability at 250 ug/ml incubated for 24 hrs by MTS assay; type: functional; conditions: dose 250 µg/ml; how it was run: as §1
Cell membrane [11] = experiment: Disruption of cell membrane in methicillin resistant Staphylococcus aureus ATCC BAA 1556 assessed as increase in PI fluorescence intensity measured after 1 hrs by PI staining based flow cytometric analysis; type: subcellular
How it was run: (§6)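 Mid-log cells grown in Mueller Hinton broth, washed in 10 mM Tris pH 7.4, 10^7 CFU/mL, treated at MIC and 4× MIC for 1 h. Pelleted, washed, PI-stained for 15 min at 37 °C in the dark, then counted by flow cytometry for % PI-positive cells. PBS-treated cells as negative control, 10% Triton X-100 as positive control. Run in triplicate; two-tailed unpaired t-test.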

Cell membrane [12] = experiment: Disruption of cell membrane in methicillin resistant Staphylococcus aureus ATCC BAA 1556 assessed as increase in PI fluorescence intensity at 4 times of MIC measured after 1 hrs by PI staining based flow cytometric analysis; how it was run: as §6
Staphylococcus aureus [13] = experiment: Bactericidal activity against methicillin resistant Staphylococcus aureus ATCC BAA 1556 assessed as inhibition of bacterial growth at MIC incubated for 4 hrs by Time kill assay; type: functional; how it was run: as §3
Staphylococcus aureus [14] = experiment: Antibacterial activity against methicillin resistant Staphylococcus aureus ATCC BAA 1556 assessed as fold increase in MIC incubated for 24 hrs in presence of K+ ions by CLSI based broth microdilution method; type: functional; how it was run: as §5
Staphylococcus aureus [15] = experiment: Bactericidal activity against methicillin resistant Staphylococcus aureus ATCC BAA 1556 assessed as inhibition of bacterial growth at MIC to 4 times of MIC by Time kill assay; type: functional, organism-based; conditions: time 4.0 hrs, TDE = time-dependent effect; how it was run: as §3
Staphylococcus aureus [16] = experiment: Antibacterial activity against methicillin resistant Staphylococcus aureus ATCC BAA 1556 assessed as fold increase in MIC incubated for 24 hrs in presence of NH4+ ions by CLSI based broth microdilution method; type: functional; how it was run: as §5
HepaRG [17] = experiment: Antiproliferative activity human HepaRG cells assessed as reduction in cell viability at 50 ug/ml incubated for 24 hrs by MTS assay; type: functional; conditions: dose 50 µg/ml; how it was run: as §1
Cell membrane [18] = experiment: Induction of membrane disruption in bacterial inner membrane mimic DOPC/DOPG (7:3) large unilamellar vesicles assessed as induction of dye leakage measured upto 100 mins by calcein dye based analysis; type: subcellular; conditions: dose 5-50 µg/ml; how it was run: as §2
Escherichia coli [19] = experiment: Antibacterial activity against Escherichia coli ATCC 25922 assessed as fold increase in MIC incubated for 24 hrs in presence of Na+ ions by CLSI based broth microdilution method; type: functional; how it was run: as §4
Staphylococcus aureus [20] = experiment: Antibacterial activity against methicillin resistant Staphylococcus aureus ATCC BAA 1556 assessed as fold increase in MIC incubated for 24 hrs in presence of Mg2+ ions by CLSI based broth microdilution method; type: functional; how it was run: as §5
Staphylococcus aureus [21] = experiment: Antibacterial activity against methicillin resistant Staphylococcus aureus ATCC BAA 1556 assessed as fold increase in MIC incubated for 24 hrs in presence of Ca2+ ions by CLSI based broth microdilution method; type: functional; how it was run: as §5
HepaRG [22] = experiment: Antiproliferative activity human HepaRG cells assessed as reduction in cell viability at 250 ug/ml incubated for 24 hrs by MTS assay; type: functional; conditions: dose 250 µg/ml; how it was run: as §1
Escherichia coli [23] = experiment: Antibacterial activity against Escherichia coli ATCC 25922 assessed as fold increase in MIC incubated for 24 hrs in presence of K+ ions by CLSI based broth microdilution method; type: functional; how it was run: as §4
Staphylococcus aureus [24] = experiment: Bactericidal activity against methicillin resistant Staphylococcus aureus ATCC BAA 1556 assessed as inhibition of bacterial growth at 4 times of MIC incubated for 4 hrs by Time kill assay; type: functional; how it was run: as §3

H-KWLKKWLKWWKK-NH2 showed an Activity (HEK293 [1]) greater than 60%, an Activity (HEK293 [2]) greater than 75% and an Activity (Cell membrane [3]) of 30%. The inhibition (Escherichia coli [4]) was “Tde”, the Activity [5] was greater than 75% and the “fold change (FC)” value (Escherichia coli [6]) was 2. The “fold change (FC)” value (Staphylococcus aureus [7]) was 2, the “fold change (FC)” value (Escherichia coli [8]) was 2 and the Activity (MRC5 [9]) was greater than 75%. For the same substance, the Activity (MRC5 [10]) was greater than 60%, the Activity (Cell membrane [11]) was “Dose-Dependent Effect” and the Activity (Cell membrane [12]) was 75%. For the same substance, the “inhibition (INH)” value (Staphylococcus aureus [13]) was 75%, the “fold change (FC)” value (Staphylococcus aureus [14]) was 2 and the inhibition (Staphylococcus aureus [15]) was “Tde”. The “fold change (FC)” value (Staphylococcus aureus [16]) was 2, the Activity (HepaRG [17]) was greater than 75% and the Activity (Cell membrane [18]) was “Dose-Dependent Effect”. The “fold change (FC)” value (Escherichia coli [19]) was 2, the “fold change (FC)” value (Staphylococcus aureus [20]) was 2 and the “fold change (FC)” value (Staphylococcus aureus [21]) was 2. For the same substance, the Activity (HepaRG [22]) was greater than 60%, the “fold change (FC)” value (Escherichia coli [23]) was 2 and the “inhibition (INH)” value (Staphylococcus aureus [24]) was 100%.

H-RWLRRWLRWWRR-NH2 showed an Activity (HEK293 [1]) of less than 30%, an Activity (HEK293 [2]) of less than 60% and an Activity (Cell membrane [3]) of 30%. For the same substance, the inhibition (Escherichia coli [4]) was “Tde”, the Activity [5] was less than 60% and the “fold change (FC)” value (Escherichia coli [6]) was 2. The “fold change (FC)” value (Staphylococcus aureus [7]) was 2, the “fold change (FC)” value (Escherichia coli [8]) was 2 and the Activity (MRC5 [9]) was less than 60%. The Activity (MRC5 [10]) was less than 30%, the Activity (Cell membrane [11]) was “Dose-Dependent Effect” and the Activity (Cell membrane [12]) was 75%. For the same substance, the “inhibition (INH)” value (Staphylococcus aureus [13]) was 75%, the “fold change (FC)” value (Staphylococcus aureus [14]) was 2 and the inhibition (Staphylococcus aureus [15]) was “Tde”. For the same substance, the “fold change (FC)” value (Staphylococcus aureus [16]) was 2, the Activity (HepaRG [17]) was less than 60% and the Activity (Cell membrane [18]) was “Dose-Dependent Effect”. For the same substance, the “fold change (FC)” value (Escherichia coli [19]) was 2, the “fold change (FC)” value (Staphylococcus aureus [20]) was 2 and the “fold change (FC)” value (Staphylococcus aureus [21]) was 2. For the same substance, the Activity (HepaRG [22]) was less than 30%, the “fold change (FC)” value (Escherichia coli [23]) was 2 and the “inhibition (INH)” value (Staphylococcus aureus [24]) was 100%.
